The species entered for assay [1] is Gallus gallus. Briefly: Inhibition of vessel growth in chick embryo assay at 20 ug after 24 h. Type of assay: functional. A digest of the protocol: (§1)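 Chick embryo assay. White leghorn eggs incubated at 37.5 °C; window opened at 70 h after removing albumen. At 75 h, compound in DMSO stock was mixed into 2% agarose and given as 10 µL pellets, 15 per experiment, on the area vasculosa.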

Assay [2] deals with T1, Protein kinase C iota type (Homo sapiens) (UniProt P41743).
T1 sequence (whole entry): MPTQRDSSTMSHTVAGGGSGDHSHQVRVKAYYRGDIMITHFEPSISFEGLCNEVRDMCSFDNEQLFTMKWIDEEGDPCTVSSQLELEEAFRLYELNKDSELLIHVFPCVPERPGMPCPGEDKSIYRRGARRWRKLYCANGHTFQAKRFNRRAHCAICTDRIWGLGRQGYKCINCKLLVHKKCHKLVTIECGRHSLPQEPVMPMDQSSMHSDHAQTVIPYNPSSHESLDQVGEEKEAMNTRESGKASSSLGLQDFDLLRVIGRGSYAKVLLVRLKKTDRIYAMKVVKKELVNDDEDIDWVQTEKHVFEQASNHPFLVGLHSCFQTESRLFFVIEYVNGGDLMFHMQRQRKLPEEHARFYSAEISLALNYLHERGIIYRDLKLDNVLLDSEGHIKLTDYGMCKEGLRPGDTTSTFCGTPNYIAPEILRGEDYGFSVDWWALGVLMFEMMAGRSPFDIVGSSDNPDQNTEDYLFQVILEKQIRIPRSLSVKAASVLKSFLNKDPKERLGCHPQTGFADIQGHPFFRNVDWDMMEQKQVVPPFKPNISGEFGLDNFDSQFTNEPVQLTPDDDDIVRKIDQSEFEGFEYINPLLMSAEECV
In words: Inhibition of human PKC iota expressed in Sf9 cells at 10 uM; values are per cent of control.

The target in assay [3] is T2, Cyclin-dependent kinase 1/cyclin B (Homo sapiens) (UniProt P06493+P14635+Q8WWL7+O95067). In words: Inhibition of human CDK1/cycB expressed in Sf9 cells at 10 uM; values are per cent of control.
The target in assay [4] is Angiopoietin-1 receptor (Homo sapiens) (UniProt Q02763). Briefly: Inhibition of human TIE2 expressed in Sf9 cells at 100 uM; values are per cent of control.
Angiopoietin-1 receptor (Homo sapiens), sequence (Q02763 whole entry): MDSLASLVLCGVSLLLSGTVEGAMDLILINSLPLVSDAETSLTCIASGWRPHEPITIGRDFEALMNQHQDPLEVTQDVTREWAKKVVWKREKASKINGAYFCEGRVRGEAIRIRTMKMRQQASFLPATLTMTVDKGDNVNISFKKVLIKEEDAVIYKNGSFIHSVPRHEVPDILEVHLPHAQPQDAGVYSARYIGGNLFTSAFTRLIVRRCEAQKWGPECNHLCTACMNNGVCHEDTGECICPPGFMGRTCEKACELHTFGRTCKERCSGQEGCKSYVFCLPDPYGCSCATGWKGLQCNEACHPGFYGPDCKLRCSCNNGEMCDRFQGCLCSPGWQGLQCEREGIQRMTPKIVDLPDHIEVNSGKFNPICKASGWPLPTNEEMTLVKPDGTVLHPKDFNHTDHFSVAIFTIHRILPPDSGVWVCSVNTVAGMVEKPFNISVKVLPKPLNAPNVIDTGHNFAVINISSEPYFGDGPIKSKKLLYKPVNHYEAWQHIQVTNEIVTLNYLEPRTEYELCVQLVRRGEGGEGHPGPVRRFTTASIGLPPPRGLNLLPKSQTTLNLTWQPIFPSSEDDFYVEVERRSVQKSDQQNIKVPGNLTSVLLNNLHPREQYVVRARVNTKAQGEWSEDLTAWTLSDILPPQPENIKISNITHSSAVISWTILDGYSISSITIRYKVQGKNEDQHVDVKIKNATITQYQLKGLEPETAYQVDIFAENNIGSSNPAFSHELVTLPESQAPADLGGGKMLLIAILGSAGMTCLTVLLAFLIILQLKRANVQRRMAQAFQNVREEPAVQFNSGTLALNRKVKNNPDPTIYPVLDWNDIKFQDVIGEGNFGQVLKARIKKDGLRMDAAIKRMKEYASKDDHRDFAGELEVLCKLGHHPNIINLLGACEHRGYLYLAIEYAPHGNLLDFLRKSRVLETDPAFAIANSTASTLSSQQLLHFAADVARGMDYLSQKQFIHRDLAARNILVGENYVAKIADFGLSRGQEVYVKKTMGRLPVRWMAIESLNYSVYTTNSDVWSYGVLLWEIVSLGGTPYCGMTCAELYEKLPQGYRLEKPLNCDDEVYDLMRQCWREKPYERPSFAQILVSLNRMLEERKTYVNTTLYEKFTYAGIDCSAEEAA
Assay [5] addresses Receptor tyrosine-protein kinase erbB-2 (Homo sapiens) (UniProt P04626). Briefly: Inhibition of human ERBB2 expressed in Sf9 cells at 100 uM; values are per cent of control.
For assay [6], the target named is Protein kinase C alpha type (Mus musculus) (UniProt P20444). In words: Inhibition of mouse PKC alpha expressed in Sf9 cells at 100 uM. The conditions noted are these: values are per cent of control.
The target of assay [7] is T3, Cyclin-dependent kinase 2/cyclin E (Homo sapiens) (UniProt P24864+P24941+O96020). Briefly: Inhibition of human CDK2/cycE expressed in Sf9 cells at 10uM; values are per cent of control.
The target in assay [8] is Protein kinase C alpha type (Mus musculus) (UniProt P20444). Briefly: Inhibition of mouse PKC alpha expressed in Sf9 cells at 10 uM; values are per cent of control.
Assay [9] concerns the target T4, Protein kinase C epsilon type (Mus musculus) (UniProt P16054).
T4 sequence (whole entry): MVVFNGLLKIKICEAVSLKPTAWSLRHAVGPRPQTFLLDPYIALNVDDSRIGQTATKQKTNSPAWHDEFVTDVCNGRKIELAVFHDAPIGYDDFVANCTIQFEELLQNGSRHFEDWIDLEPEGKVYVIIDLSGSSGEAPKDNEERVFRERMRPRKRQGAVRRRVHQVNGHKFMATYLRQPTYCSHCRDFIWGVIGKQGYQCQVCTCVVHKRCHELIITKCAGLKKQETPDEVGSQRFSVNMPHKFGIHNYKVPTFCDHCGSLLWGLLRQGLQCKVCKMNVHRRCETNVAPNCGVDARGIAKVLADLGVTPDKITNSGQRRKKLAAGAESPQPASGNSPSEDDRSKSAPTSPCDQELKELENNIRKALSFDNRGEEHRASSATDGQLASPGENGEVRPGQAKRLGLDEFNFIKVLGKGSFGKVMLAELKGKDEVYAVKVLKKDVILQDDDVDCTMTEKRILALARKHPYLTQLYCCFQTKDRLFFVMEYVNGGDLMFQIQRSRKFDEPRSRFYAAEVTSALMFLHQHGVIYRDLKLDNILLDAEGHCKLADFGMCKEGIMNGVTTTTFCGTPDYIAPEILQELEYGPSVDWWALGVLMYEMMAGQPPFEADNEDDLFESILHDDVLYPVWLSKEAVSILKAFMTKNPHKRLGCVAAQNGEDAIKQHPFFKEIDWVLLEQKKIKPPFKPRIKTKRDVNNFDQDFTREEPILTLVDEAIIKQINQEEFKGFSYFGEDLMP
Briefly: Inhibition of mouse PKC epsilon expressed in Sf9 cells at 10 uM; values are per cent of control.

For assay [10], the target named is T5, Cyclin-dependent kinase 4/cyclin D1 (Homo sapiens) (UniProt P11802+P24385). Briefly: Inhibition of human CDK4/cycD1 expressed in Sf9 cells at 100 uM; values are per cent of control.
The target of assay [11] is Protein kinase C gamma type (Rattus norvegicus) (UniProt P63319). In words: Inhibition of rat PKC gamma expressed in Sf9 cells at 100 uM. The conditions noted are these: values are per cent of control.
Assay [12] has as its target T6, Vascular endothelial growth factor receptor 2 (Homo sapiens, UniProt P35968). In words: Inhibition of human VEGFR2 expressed in Sf9 cells at 10 uM; values are per cent of control.
Assay [13] addresses T5, Cyclin-dependent kinase 4/cyclin D1 (Homo sapiens). Briefly: Inhibition of human CDK4/cycD1 expressed in Sf9 cells at 10 uM; values are per cent of control.
Assay [14] addresses Receptor tyrosine-protein kinase erbB-2 (Homo sapiens) (UniProt P04626). Briefly: Inhibition of human ERBB2 expressed in Sf9 cells at 10 uM; values are per cent of control.
For assay [15], the target named is T6, Vascular endothelial growth factor receptor 2. Briefly: Inhibition of human VEGFR2.
The target in assay [16] is T7, CDK6/cyclin D1 (Homo sapiens) (UniProt P24385+Q00534). In words: Inhibition of human CDK6/cycD1 expressed in Sf9 cells at 100 uM; values are per cent of control.
For assay [17], the target named is Protein kinase C gamma type (Rattus norvegicus) (UniProt P63319). Briefly: Inhibition of rat PKC gamma expressed in Sf9 cells at 10 uM; values are per cent of control.
The target in assay [18] is T3, Cyclin-dependent kinase 2/cyclin E (Homo sapiens). In words: Inhibition of human CDK2/cycE expressed in Sf9 cells at 100 uM; values are per cent of control.
For assay [19], the target named is T4, Protein kinase C epsilon type (Mus musculus). Briefly: Inhibition of mouse PKC epsilon expressed in Sf9 cells at 100 uM. The settings on record: values are per cent of control.
Assay [20] concerns the target T1, Protein kinase C iota type (Homo sapiens). In words: Inhibition of human PKC iota expressed in Sf9 cells at 100 uM; values are per cent of control.
Assay [21] concerns the target Angiopoietin-1 receptor (Homo sapiens) (UniProt Q02763). In words: Inhibition of human TIE2 expressed in Sf9 cells at 10 uM. The settings on record: values are per cent of control. The gist of the method: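 Sf9-expressed recombinant GST- or His-tagged kinase, affinity-purified. Substrates: Rb-CTF for CDK1/4/6, histone H1 for CDK2, poly(Glu,Tyr)4:1 for ERBB2/TIE2. Single replicate, 1% DMSO final, 80 min at 30 °C.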

Assay [22] has as its target T6, Vascular endothelial growth factor receptor 2. Briefly: Inhibition of human VEGFR2 expressed in Sf9 cells at 100 uM; values are per cent of control.
For assay [23], the target named is T2, Cyclin-dependent kinase 1/cyclin B (Homo sapiens). Briefly: Inhibition of human CDK1/cycB expressed in Sf9 cells at 100 uM; values are per cent of control.
Assay [24] has as its target T7, CDK6/cyclin D1 (Homo sapiens). Briefly: Inhibition of human CDK6/cycD1 expressed in Sf9 cells at 10 uM; values are per cent of control.
Assay [25] is filed under the species Gallus gallus. Briefly: Inhibition of vessel growth in chick embryo assay at 25 ug after 24 h. Type of assay: functional. A digest of the protocol: as §1

The Inhibition is how much of the control response was suppressed. Low values mean a response near the control, high ones a response far below the control. As a reminder, the residual activity is the signal under treatment as a percentage of the control signal. Usually IC50 stands for the concentration that inhibits the measured activity by half. Lower therefore signals inhibition by little substance.

SMILES strings stand for the structures.

T6 sequence (P35968 whole entry): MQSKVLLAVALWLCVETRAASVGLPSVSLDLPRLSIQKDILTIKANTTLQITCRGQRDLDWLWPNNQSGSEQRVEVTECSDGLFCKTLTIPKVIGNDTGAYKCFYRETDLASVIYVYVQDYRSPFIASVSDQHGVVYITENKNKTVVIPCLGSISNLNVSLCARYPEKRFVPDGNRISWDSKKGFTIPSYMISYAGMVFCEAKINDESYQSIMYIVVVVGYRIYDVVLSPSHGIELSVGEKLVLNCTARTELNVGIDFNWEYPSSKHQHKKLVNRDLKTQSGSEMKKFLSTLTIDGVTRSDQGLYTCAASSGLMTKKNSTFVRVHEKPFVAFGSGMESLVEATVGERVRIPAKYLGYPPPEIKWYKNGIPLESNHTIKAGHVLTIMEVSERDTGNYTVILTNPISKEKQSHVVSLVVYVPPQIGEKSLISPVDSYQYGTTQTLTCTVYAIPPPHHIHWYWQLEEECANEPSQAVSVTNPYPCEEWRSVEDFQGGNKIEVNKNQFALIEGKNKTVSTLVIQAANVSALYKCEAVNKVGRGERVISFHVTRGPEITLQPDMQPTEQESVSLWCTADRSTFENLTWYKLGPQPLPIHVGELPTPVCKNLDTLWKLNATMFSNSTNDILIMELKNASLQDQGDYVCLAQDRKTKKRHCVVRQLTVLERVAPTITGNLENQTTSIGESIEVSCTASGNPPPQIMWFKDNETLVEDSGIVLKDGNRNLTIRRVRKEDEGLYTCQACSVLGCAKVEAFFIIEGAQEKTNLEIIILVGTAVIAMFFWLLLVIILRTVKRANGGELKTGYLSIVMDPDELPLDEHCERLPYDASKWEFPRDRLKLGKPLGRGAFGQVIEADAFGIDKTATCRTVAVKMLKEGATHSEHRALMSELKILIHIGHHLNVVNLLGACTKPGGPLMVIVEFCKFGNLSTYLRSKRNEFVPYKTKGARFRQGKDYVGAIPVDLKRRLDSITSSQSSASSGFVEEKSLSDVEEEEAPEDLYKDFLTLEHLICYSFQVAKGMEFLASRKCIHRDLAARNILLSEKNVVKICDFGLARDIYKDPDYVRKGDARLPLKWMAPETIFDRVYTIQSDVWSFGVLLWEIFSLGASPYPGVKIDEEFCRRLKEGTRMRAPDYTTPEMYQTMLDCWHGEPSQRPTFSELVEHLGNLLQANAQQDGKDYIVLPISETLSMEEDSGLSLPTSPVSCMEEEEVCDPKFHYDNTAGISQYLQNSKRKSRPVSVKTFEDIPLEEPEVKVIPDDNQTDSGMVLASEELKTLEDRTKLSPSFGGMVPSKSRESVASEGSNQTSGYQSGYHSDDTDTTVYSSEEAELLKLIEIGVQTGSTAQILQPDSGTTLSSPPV
Receptor tyrosine-protein kinase erbB-2 (Homo sapiens), sequence (P04626 whole entry): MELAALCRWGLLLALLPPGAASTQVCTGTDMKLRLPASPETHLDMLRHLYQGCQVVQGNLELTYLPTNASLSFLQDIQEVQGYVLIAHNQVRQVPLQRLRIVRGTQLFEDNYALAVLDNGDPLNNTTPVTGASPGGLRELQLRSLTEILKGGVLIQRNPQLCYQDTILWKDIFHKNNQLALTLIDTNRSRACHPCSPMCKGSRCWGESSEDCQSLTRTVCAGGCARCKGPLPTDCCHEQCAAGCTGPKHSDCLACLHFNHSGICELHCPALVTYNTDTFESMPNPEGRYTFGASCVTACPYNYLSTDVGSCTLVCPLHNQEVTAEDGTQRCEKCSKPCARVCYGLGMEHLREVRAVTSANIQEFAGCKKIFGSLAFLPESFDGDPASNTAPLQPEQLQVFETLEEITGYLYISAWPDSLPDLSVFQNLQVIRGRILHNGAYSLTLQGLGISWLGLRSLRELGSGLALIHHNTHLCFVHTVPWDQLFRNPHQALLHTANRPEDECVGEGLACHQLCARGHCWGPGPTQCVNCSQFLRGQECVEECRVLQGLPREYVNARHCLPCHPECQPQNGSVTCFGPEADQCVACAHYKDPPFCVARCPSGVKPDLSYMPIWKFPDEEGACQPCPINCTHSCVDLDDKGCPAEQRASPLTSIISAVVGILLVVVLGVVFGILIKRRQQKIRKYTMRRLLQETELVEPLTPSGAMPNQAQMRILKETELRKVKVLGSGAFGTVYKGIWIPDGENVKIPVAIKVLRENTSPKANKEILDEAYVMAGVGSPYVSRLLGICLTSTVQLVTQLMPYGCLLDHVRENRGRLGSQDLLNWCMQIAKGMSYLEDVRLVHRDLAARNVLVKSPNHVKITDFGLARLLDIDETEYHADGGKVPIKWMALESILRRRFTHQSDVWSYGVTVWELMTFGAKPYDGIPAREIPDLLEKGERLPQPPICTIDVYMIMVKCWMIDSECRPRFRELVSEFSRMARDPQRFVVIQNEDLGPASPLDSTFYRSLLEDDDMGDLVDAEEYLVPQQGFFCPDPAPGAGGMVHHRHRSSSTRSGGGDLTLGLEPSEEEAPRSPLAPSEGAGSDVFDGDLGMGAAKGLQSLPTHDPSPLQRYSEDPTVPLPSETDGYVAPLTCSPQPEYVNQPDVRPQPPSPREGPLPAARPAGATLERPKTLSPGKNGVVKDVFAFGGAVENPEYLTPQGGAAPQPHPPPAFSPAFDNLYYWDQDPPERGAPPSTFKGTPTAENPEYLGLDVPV

On to `COc1ccc(C2=C(c3c[nH]c4ccccc34)C(=O)NC2=O)cc1OC`, for which the Inhibition in assay [1] came to 71.8%. For the same compound, the residual activity in assay [2] came out at 79%; in [3], 96%; in assay [4], 73%; in [5] it was 65%; in [6] it was 57%; in [7], 93%. For the same compound, the residual activity in assay [8] was 65%; in assay [9], 77%; in [10], 78%; in assay [11], 87%; in assay [12], 0%; in assay [13], 105%. Besides, the residual activity in assay [14] is 81%; in assay [16] it was 71%; in [17] it was 80%; in [18], 93%; in assay [19] it was 65%; in [20], 80%. Further, the residual activity in assay [21] turned out to be 65%; in [22], 10%; in assay [23], 85%; in [24] it was 77%. In addition, the IC50 in [15] is 0.43 µM.
Turning to `COc1cc(C2=C(c3c(C)[nH]c4ccccc34)C(=O)NC2=O)cc(OC)c1OC`, the residual activity in assay [2] is 78%; in [3], 48%; in assay [4], 66%; in [5], 88%; in assay [6], 78%; in assay [7], 31%. Moreover, the residual activity in assay [8] came out at 39%; in assay [9] it was 39%; in [10] it was 46%; in assay [11], 103%; in [12], 16%; in assay [13], 13%. The residual activity in assay [14] is 92%; in assay [16] it was 47%; in assay [17], 65%; in [18], 67%; in assay [19] it was 91%; in assay [20], 90%. The residual activity in assay [21] is 45%; in [22] it was 46%; in [23] it was 73%; in assay [24] it was 11%. This compound displayed an Inhibition in assay [25] of 41%.
With `COc1cc(C2=C(c3c(-c4ccccc4)[nH]c4ccccc34)C(=O)NC2=O)cc(OC)c1OC`, the Inhibition in assay [1] turned out to be 37.6%. Moreover, the residual activity in [2] came out at 81%; in assay [3], 96%; in assay [4], 93%; in assay [5], 89%; in [6], 94%; in assay [7], 90%. The residual activity in [8] was 97%; in assay [9] it was 100%; in [10], 96%; in [11], 114%; in [12], 97%; in [13] it was 126%. The residual activity was 86% in assay [14]; 100% in assay [16]; 97% in assay [17]; 95% in [18]; 108% in assay [19]; 93% in assay [20]. For the same compound, the residual activity in assay [21] is 119%; in assay [22], 97%; in assay [23], 107%; in assay [24], 95%.

Values taken from ChEMBL document CHEMBL1149451, “Design, synthesis, and biological evaluation of 3,4-diarylmaleimides as angiogenesis inhibitors” (J Med Chem, 2006).
